The target in assay [1] is T1, Decarboxylase (Enterococcus faecalis) (UniProt Q8KXD2).
T1 sequence (whole entry): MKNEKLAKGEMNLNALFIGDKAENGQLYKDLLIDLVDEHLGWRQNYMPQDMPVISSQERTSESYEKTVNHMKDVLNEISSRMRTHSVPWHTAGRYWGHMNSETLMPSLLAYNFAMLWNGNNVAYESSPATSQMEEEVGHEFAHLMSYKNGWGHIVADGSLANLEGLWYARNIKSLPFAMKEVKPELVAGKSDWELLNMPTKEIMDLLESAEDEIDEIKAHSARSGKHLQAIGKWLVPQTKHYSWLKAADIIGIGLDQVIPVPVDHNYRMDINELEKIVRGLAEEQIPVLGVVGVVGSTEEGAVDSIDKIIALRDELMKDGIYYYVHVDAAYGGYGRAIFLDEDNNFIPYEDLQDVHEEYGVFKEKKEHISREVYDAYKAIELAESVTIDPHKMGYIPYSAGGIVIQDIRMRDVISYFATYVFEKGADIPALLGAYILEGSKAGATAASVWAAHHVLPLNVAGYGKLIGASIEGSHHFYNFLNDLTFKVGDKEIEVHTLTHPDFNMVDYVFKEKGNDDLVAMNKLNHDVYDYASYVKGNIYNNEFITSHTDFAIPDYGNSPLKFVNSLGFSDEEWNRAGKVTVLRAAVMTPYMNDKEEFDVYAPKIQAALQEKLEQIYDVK
Kind of assay: Inhibition of Streptococcus faecalis tyrosine decarboxylase assessed as 14CO2 production using 5 mM L-phenylalanine-1-14C as substrate at 5 mM after 30 mins by scintillation counting analysis. Summed up:
(§1)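 Crude S. faecalis tyrosine decarboxylase acetone powder (0.5 mg) used as the phenylalanine decarboxylase. Buffer was citrate–phosphate/0.2 M NaPO₄ pH 5.5 with 0.5 mM pyridoxal 5-phosphate, and the substrate was L-phenylalanine-1-¹⁴C (10⁻² μCi/μmol). Inhibitor at 5 mM. Incubated at 37° with shaking, stopped by TCA. ¹⁴CO₂ absorbed 30 min into hyamine and counted by scintillation. Percent inhibition versus controls, average of triplicates.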

In assay [2] the target is T1, Decarboxylase (Enterococcus faecalis). Kind of assay: Inhibition of Streptococcus faecalis tyrosine decarboxylase assessed as 14CO2 production using 10 mM L-phenylalanine-1-14C as substrate at 5 mM after 20 mins by scintillation counting analysis. Summed up: as §1
Assay [3] has the same target. Kind of assay: Inhibition of Streptococcus faecalis tyrosine decarboxylase assessed as 14CO2 production using 0.8 mM L-tyrosine-1-14C as substrate at 5 mM after 20 mins by scintillation counting analysis. Summed up:
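Crude acetone-powder enzyme from S. faecalis, 8 × 10⁻³ mg per 0.5 ml, in 0.075 M citrate–0.15 M phosphate pH 5.5 with 0.5 mM pyridoxal 5-phosphate. Substrate L-tyrosine-1-¹⁴C (2.85 × 10⁻¹ μCi/μmol). Inhibitor tested at 5 mM, 37° for 20 min, stopped with TCA. ¹⁴CO₂ trapped in hyamine hydroxide for 20 min and counted by scintillation. Percent inhibition versus no-inhibitor controls, mean of triplicate runs.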

The target in assay [4] is T2, Histidine decarboxylase (Rattus norvegicus) (UniProt P16453).
T2 sequence (whole entry): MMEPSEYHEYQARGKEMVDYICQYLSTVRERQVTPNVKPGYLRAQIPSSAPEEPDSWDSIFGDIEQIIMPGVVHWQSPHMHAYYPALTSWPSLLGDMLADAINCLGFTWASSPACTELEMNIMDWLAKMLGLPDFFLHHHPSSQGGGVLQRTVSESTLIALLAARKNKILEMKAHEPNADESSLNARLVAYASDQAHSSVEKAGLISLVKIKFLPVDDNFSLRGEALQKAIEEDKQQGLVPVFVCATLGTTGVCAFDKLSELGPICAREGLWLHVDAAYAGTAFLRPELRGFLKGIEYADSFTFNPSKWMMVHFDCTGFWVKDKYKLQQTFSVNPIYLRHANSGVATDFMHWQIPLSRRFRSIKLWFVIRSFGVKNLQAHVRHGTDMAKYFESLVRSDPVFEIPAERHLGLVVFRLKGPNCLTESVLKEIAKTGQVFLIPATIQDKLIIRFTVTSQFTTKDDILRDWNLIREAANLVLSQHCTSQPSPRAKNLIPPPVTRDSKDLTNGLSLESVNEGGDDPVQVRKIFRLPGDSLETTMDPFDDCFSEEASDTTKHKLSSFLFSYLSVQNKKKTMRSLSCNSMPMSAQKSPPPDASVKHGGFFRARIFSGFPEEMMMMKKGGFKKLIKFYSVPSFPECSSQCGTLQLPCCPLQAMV
The assay is described as follows: Inhibition of fetal rat histidine decarboxylase at 1 mM.

For another assay, the system named is Ileum. The assay is described as follows: Inhibition of histamine-induced response in guinea pig ileum at 1 mM. It is filed as functional. As to conditions: Cavia porcellus.

Calls of active or inactive are those of the source. The calls are words filed in the database; no cut-off is given here.

For orientation: inhibition means the share of the control response that was lost under treatment. For `CC1(C)NC(=O)[C@H](Cc2c[nH]c3ccccc23)N1`, the inhibition in assay [1] was determined as 42%; in assay [2], 33%.
In the case of `CC1(C)NC(=O)[C@H](Cc2ccc(O)cc2)N1`, the values for the inhibition in assay [1], in assay [3] and in assay [2] were 39%, 38% and 31%, respectively.
On to `CC1(C)NC(=O)C(c2ccccc2)N1` (racemic), for which the inhibition in assay [1] was 9%; in assay [2], 7%.
As for `CC1(C)NC(=O)C(Cc2ccccc2)N1` (racemic), the inhibition came out at 17% in assay [1], 10% in assay [3] and 13% in assay [2].
In the case of `CC1(C)NC(=O)[C@H](Cc2cnc[nH]2)N1`, the inhibition result in assay [4] was “inactive”. In addition, testing at 1000 µM with Ileum gave an inhibition of 57%. In addition, the inhibition in assay [1] is 27%; in assay [2] it was 24%.

Source of the values: ChEMBL document CHEMBL3272345, “Specificity in enzyme inhibition. 3. Synthesis of 5-substituted 2,2-dimethyl-4-imidazolidinones as inhibitors of tyrosine decarboxylase and histidine decarboxylase” (1976).
